Screening data: PubChem, Johns Hopkins Ion Channel Center
KCNK3 block = human KCNK3 channel inhibition, primary screen | O14649 | CHO-KCNK3 thallium flux, FluxOR fluorescence; stronger effect = lower value | B-score at 10 µM | 340,000 compounds, 0.84% hits;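 active = B-score under library mean minus 4 SD, starting fluorescence ratio at most library mean plus 5 SD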;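 note: more negative B-score means stronger inhibition of thallium flux through KCNK3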
KCNQ1 block = inhibitors of human KCNQ1 potassium channel; CHO-K1 KCNQ1, FluxOR thallium flux fluorescence; stronger effect = higher value; B-score at 10 µM; P51787; 310,000 compounds, 1.3% hits;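 active = compounds whose thallium flux B-score, printed positive for inhibition, exceeds three library SD while starting fluorescence stays within three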;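 note: channel opened by potassium depolarization with thallium stimulus after 20 min compound exposure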
KCNQ1 act = human KCNQ1 channel potentiation or activation; P51787; B-score at 10 µM; CHO-K1 KCNQ1, thallium flux FluxOR fluorescence; stronger effect = higher value; 310,000 compounds, 0.35% hits;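 active = fluorescence ratio B-score, a plate-corrected score, at least three library SD, with initial intensity B-score within 5 SD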
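System: Stable KCNQ1 CHO-K1 line | Incubation: 90 min dye loading and 20 min compound exposure, both at room temperature | Measure: Ratio B score | Medium: Assay buffer for compound exposure, DMSO matched across wells | Compound dosing: Single-concentration screen | Probe or stimulus: K+/Tl+ depolarizing stimulus | Measured by: Kinetic FluxOR fluorescence, 10 s baseline plus 110 s post-stimulus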
KCNK9 block = human KCNK9 channel inhibition. AID 488922. Q9NPC2. B-score at 10 µM. 310,000 compounds, 1.2% hits. HEK293 KCNK9, FluxOR thallium flux fluorescence; stronger effect = lower value;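 active = ratio B-score over 3 SD below the library mean, with starting fluorescence within 5 SD of its mean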;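 note: negative B-score means less thallium flux so channel inhibition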
Target sequence (Q9NPC2 whole entry, looked up): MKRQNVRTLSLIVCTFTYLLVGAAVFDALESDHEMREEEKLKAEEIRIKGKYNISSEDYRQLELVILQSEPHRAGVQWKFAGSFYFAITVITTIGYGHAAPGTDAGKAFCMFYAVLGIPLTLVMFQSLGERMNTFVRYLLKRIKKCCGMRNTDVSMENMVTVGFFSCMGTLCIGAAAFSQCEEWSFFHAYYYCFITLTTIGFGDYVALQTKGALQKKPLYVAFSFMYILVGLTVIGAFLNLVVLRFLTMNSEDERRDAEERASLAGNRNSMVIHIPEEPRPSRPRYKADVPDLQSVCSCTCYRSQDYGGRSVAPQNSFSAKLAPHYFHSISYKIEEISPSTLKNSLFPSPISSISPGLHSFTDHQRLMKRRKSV
hERG rescue = compounds protecting human hERG from proarrhythmic drug block; Q12809; CHO-hERG, FluxOR thallium flux, dofetilide IC70 present; activation (rescue from dofetilide block), less the hit threshold, % at 10 µM; 310,000 compounds, 0.51% hits; AID 1511;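 active = activation above the mean of controls blocked by dofetilide plus 5 SD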;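 note: thallium influx through hERG after potassium depolarization seen as dye fluorescence rise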
Kir21 inh = inhibitors of mouse Kir2.1 inward-rectifier potassium channel; P35561; HEK293-Kir2.1, FluxOR thallium flux fluorescence; stronger effect = lower value; B-score at 10 µM; 310,000 compounds, 0.85% hits; AID 1672;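 active = fluorescence ratio B-score at or below minus 3 SD of library scores, with starting-brightness B-score within 2 SD, cut at about -4.2 in these data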;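 note: channel flux triggered by added potassium and thallium sulfate stimulus; B-score of peak minus minimum fluorescence over baseline after thallium stimulus; more negative B-score means stronger Kir2.1 block with less thallium influx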
An asterisk follows results filed as active; i = inactive; / = no result shown; ! = a repeat was not active. Sampled rows, rich in hits. Any-hit rate of the full collection: about 3.7%.

SMILES | KCNK3 block | KCNQ1 block | KCNQ1 act | KCNK9 block | hERG rescue | Kir21 inh
COc1ccc(-c2noc(CCC(=O)NCCCN3CCC(Cc4ccccc4)CC3)n2)cc1 | i | i | i | i | -10 | -4.6*
CC(=O)c1c(C)[nH]c(C(=O)Nc2cccc(C(F)(F)F)c2)c1C | i | i | 7* | i | -9 | 2.1
CCCCn1c(N)c(N(CC(C)C)C(=O)C2CCN(S(=O)(=O)c3ccc(C)cc3)CC2)c(=O)[nH]c1=O | i | i | i | i | -12 | 0.78
Cc1ccc(OCCNCc2ccccc2)c(C)c1 | i | i | i | i | -7 | -4.6*
CCCCn1nc2cc(C(=O)NCc3ccc(C(F)(F)F)cc3C(F)(F)F)ccc2c1OCC | i | 6* | i | i | -8 | 0.22
COc1ccccc1NC(C)C(=O)N/N=C/c1ccccc1OCc1cccc(Br)c1 (centres undefined) | i | i | i | -7.3* | -6 | 0.24
CCOC(=O)c1c(C)[nH]c(C)c1C(=O)CSc1nc2ccccc2n1CC | i | i | i | i | -20 | -5.3*
CCN(C(=O)CCc1nc(-c2ccc(OC)cc2)no1)c1cc(OC)ccc1OC | i | i | i | -7.6* | -8 | -0.78
CN(C)c1ccc(N=Cc2ccco2)cc1 | i | / | / | / | / | /
CCOC(=O)c1c(NC(=S)NC)sc2c1CC(C)(C)SC2 | i | i | 71* | i | 44* | -0.59
COc1ccc(CNCC(=O)Nc2cc(OC)cc(OC)c2)cc1 | i | i | i | i | -5 | -2.4
C#C[C@]1(O)CC[C@H]2[C@@H]3CCc4cc(O)ccc4[C@H]3CC[C@@]21C | i | i | 9* | i | -13 | 0.02
CN(C)Cc1c(C(=O)N/N=C/CCc2ccccc2)nnn1-c1nonc1N | i | i | i | i | 0 | 1.8
COc1cc(NC(=O)COc2ccc(-n3ccnc3)cc2)cc(OC)c1 | i | i | i | i | -11 | -2.9
Cc1ccc(C23CC4CC(CC(C(=O)NN)(C4)C2)C3)cc1 | i | i | i | i | -4 | -0.29
Cc1ccc(C(=O)NCCC(=O)NCc2cc(=O)n(C)c(=O)n2C)cc1 | i | i | 8* | i | -6 | 1.2
C[C@@H]1CC[C@@]23COC(=O)C2=CCC[C@@H]3[C@@]1(C)CC/C(=C/CO)CO | i | / | / | / | / | /
C=CCNC(=O)CN(CCc1ccccc1)S(=O)(=O)c1ccccc1 | i | i | i | i | -11 | -0.37
Nc1nc(N)c(N=Nc2ccc(C(=O)O)cc2)c(N)n1 | i | i | 11* | i | -7 | 0.05
CCOc1cc(CNCCCN2CCOCC2)ccc1OCC(=O)NC(C)(C)C | i | i | 9* | i | -6 | -1.4
CC(=O)C1=C(C)NC(SCC(=O)c2ccc(F)cc2)=C(C#N)C1c1ccco1 (centres undefined) | i | i | i | i | -8 | -0.88
COc1cc(C=C(c2nc3ccccc3s2)c2nc3ccccc3s2)ccc1O | i | 6* | i | i | -14 | -0.38
CC1=C(C(=O)OCCc2ccccc2)C(c2ccsc2)NC(=O)N1C (centres undefined) | i | i | i | i | -11 | -5.6*
CCC(C(=O)N1CCCCCC1)n1nc(C)n2c(cc3occc32)c1=O (centres undefined) | i | i | i | i | -4 | -1.8
C#Cc1ccc([C@@H]2C=C(C(=O)NCc3ccccc3)O[C@H](OCCCCO)C2)cc1 | i | i | i | i | -6 | -1.6
SMILES | KCNK3 block | KCNQ1 block | KCNQ1 act | KCNK9 block | hERG rescue | Kir21 inh
C=CCc1ccccc1OCC(O)CN1CCN(Cc2ccc3c(c2)OCO3)CC1 (centres undefined) | i | i | i | i | -15 | -4.6*!
COC(=O)c1ccccc1NC(=O)c1cn(-c2ccc(C)c(C)c2)c(=O)c2ccccc12 | i | 8* | i | i | -5 | -1.6
Cc1ccc(CN2CCN(/N=C/c3ccccc3)CC2)cc1 | i | i | i | i | -8 | -0.27
Cc1ccc(C(=O)C(c2ccccc2)N2Cc3ccccc3C2=N)cc1 (centres undefined) | i | 11* | i | i | -17 | -8.3*
COc1cc(NC(=O)c2ccco2)c(C(=O)OCC(=O)c2c[nH]c3ccccc23)cc1OC | i | i | i | i | -3 | 0.27
CCOc1ccc(NC(=O)CCC(=O)c2ccc(Br)cc2)cc1 | i | i | i | i | -4 | 0.88
CCN(CC)S(=O)(=O)c1ccc2[nH]c(=O)cc(C(=O)Nc3ccccc3N3CCCC3)c2c1 | i | i | i | i | -10 | -0.8
Cc1nc(NC(=S)NC(=O)c2cccs2)ccc1Br | i | i | 13* | i | -6 | -2.6
O=c1c(Cl)c(Cl)cnn1Cc1nnc(-c2ccccc2Br)o1 | i | i | 27* | i | -14 | 0.12
COc1ccccc1NS(=O)(=O)c1cccc(C(=O)NCC(c2ccco2)N(C)C)c1 (centres undefined) | i | i | i | i | -10 | 0.3
COc1cc2c(cc1OC)CN(c1nc(-c3cccnc3)nc3ccccc13)CC2 | i | i | i | -7.5* | -31 | -2.6
S=C(N/N=C/c1ccccc1Cl)Nc1cccc(Cl)c1Cl | i | i | 12* | i | 9.8* | -0.68
Cc1cc(Br)ccc1OCC(=O)NNC(=O)Cc1ccccc1 | i | i | i | i | -7 | 1.4
Cc1ccccc1NC(=O)c1ccc2c(c1)OCCO2 | i | i | i | i | -4 | -2.5
O=C(Cc1ccccc1Cl)Nc1ccc(S(=O)(=O)Nc2nccs2)cc1 | i | i | i | i | -12 | -0.02
COc1cc(C2Sc3ccccc3NC3=C2C(=O)OC3)cc(OC)c1OC (centres undefined) | i | i | i | i | -14 | 1.4
COc1cc(/C=N/NS(=O)(=O)c2ccc(C)c([N+](=O)[O-])c2)cc([N+](=O)[O-])c1O | i | 6* | i | i | -3 | 0.83
CC(OC(=O)c1cccc(-n2cnnn2)c1)C(=O)N(C)c1ccccc1 (centres undefined) | i | i | i | i | -5 | -0.2
COc1cc(C)c(C)cc1S(=O)(=O)n1c(C)nc2ccccc21 | i | i | i | i | -8 | -5.1*
Fc1ccc(C2CCNCC2COc2ccc3c(c2)OCO3)cc1 (centres undefined) | i | i | i | i | -8 | -6.5*
CCC(C)c1ccc(S(=O)(=O)N2CCN(S(=O)(=O)c3ccc(NC(C)=O)cc3)CC2)cc1 (centres undefined) | i | i | i | i | -5 | -0.01
